Measured values published in ChEMBL document CHEMBL3774372, “Design, physico-chemical properties and biological evaluation of some new N-[(phenoxy)alkyl]- and N-{2-[2-(phenoxy)ethoxy]ethyl}aminoalkanols as anticonvulsant agents” (Bioorg Med Chem, 2016).
Calls of active or inactive are those of the source.

What was measured:
[1] = molecular target: Sodium-dependent serotonin transporter (Homo sapiens) (UniProt P31645); test: Displacement of [3H]imipramine from human recombinant 5-HT transporter expressed in CHO cells at 10^-5 M; assay type: cell-based
Method in brief: (§1)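 Radioligand displacement screen with the test agent at a single 10^-5 M concentration; receptor source and radioligand per target as tabulated (recombinant human cell lines or rat cerebral cortex/urinary bladder).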

Rattus norvegicus [2] = organism: Rattus norvegicus; test: Displacement of [3H]D888 from rat cerebral cortex L-type calcium channel verapamil binding site at 10^-5 M; assay type: tissue-based
Method in brief: (§2)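 Radioligand binding screen run at a single test concentration of 10^-5 M. Each target used its stated receptor source (human recombinant CHO or HEK-293 cells, endogenous cell lines, or rat tissue membranes) with the listed radioligand.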

[3] = molecular target: 5-hydroxytryptamine receptor 2B (Homo sapiens, UniProt P41595); test: Displacement of [125I](+/-)DOI from human recombinant 5-HT2B receptor expressed in CHO cells at 10^-5 M; assay type: cell-based
[4] = molecular target: Galanin receptor type 1 (Homo sapiens) (UniProt P47211); test: Displacement of [125I]galanin from human recombinant GAL1 receptor expressed in HEK293 cells at 10^-5 M; assay type: cell-based; method in brief: as §2
Sequence of Galanin receptor type 1 (Homo sapiens) (P47211 whole entry): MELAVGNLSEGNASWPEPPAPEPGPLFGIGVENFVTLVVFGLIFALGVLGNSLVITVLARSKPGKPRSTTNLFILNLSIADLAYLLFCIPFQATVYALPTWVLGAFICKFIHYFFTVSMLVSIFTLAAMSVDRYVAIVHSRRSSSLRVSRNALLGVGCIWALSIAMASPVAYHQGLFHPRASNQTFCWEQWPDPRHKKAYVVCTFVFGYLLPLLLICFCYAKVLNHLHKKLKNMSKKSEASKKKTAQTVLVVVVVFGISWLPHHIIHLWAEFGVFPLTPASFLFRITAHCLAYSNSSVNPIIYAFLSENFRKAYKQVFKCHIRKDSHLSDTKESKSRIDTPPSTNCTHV

Mus musculus [5] = test: Anticonvulsant activity in mouse assessed as protection against subcutaneous pentylenetetrazol-induced seizures at 30 mg/kg, ip measured after 4 hrs; assay type: functional, organism-based
Method in brief: (§3)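 Mice dosed ip as 0.5% methylcellulose suspension; pentylenetetrazole 85 mg/kg in 0.9% NaCl injected subcutaneously into posterior midline, animals watched at least 30 min. Protection = no threshold seizure (single clonic spasm episode lasting ≥5 s); scored protected/tested.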

[6] = molecular target: Beta-2 adrenergic receptor (Homo sapiens) (UniProt P07550); test: Displacement of [3H](-)CGP12177 from human recombinant Beta-2 adrenergic receptor expressed in CHO cells at 10^-5 M; assay type: cell-based; method in brief: as §2
[7] = molecular target: Nociceptin receptor (Homo sapiens) (UniProt P41146); test: Displacement of [3H]nociceptin from human recombinant Nociceptin receptor expressed in HEK293 cells at 10^-5 M; assay type: cell-based; method in brief: as §1
Sequence of Nociceptin receptor (Homo sapiens) (P41146 whole entry): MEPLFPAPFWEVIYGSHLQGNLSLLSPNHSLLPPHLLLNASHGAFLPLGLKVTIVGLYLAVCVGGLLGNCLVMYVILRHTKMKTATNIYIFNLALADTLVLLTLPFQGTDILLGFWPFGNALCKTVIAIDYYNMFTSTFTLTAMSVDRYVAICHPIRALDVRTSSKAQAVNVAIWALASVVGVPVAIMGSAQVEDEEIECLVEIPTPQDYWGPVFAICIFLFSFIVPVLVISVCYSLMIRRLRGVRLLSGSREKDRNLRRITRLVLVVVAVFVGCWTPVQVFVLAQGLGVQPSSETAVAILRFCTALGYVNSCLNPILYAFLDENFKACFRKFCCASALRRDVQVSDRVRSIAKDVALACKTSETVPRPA

[8] = molecular target: Melanocortin receptor 4 (Homo sapiens) (UniProt P32245); test: Displacement of [125I]NDP-alpha-MSH from human recombinant MC4 receptor expressed in CHO cells at 10^-5 M; assay type: cell-based; method in brief: as §2
Rattus norvegicus [9] = test: Anticonvulsant activity in pilocarpine-induced status epilepticus Sprague-Dawley rat model at 30 mg/kg, ip after 1 hr during post stage 3 seizure; assay type: functional, organism-based
Method in brief: (§4)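 Rats given pilocarpine 50 mg/kg ip and observed to first convulsive seizure (Racine stage 3–5, time zero); test drug then given ip in 0.5% methylcellulose. Efficacy = halting further stage 3–5 convulsive seizures; scored protected/tested, time after first stage 3 seizure.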

Mus musculus [10] = test: Anticonvulsant activity in mouse assessed as protection against maximal electric shock-induced seizures at 30 mg/kg, ip measured after 0.5 hrs; assay type: functional, organism-based
Method in brief: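 Mice dosed ip with suspension in 0.5% methylcellulose; maximal electroshock applied at the listed time after dosing. Protection = abolition of hindlimb tonic extension component of seizure; reported as animals protected/animals tested.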

[11] = molecular target: Muscarinic acetylcholine receptor M2 (Homo sapiens) (UniProt P08172); test: Displacement of [3H]AF-DX384 from human recombinant muscarinic M2 receptor expressed in CHO cells at 10^-5 M; assay type: cell-based; method in brief: as §2
Rattus norvegicus [12] = organism: Rattus norvegicus; test: Displacement of [[…]]batrachotoxin from rat cerebral cortex Sodium channel site 2 at 10^-5 M; assay type: tissue-based
Rattus norvegicus [13] = organism: Rattus norvegicus; test: Displacement of [3H]GABA from rat cerebral cortex GABA receptor at 10^-5 M; assay type: tissue-based; method in brief: as §2
[14] = molecular target: Cholecystokinin receptor type A (Homo sapiens) (UniProt P32238); test: Displacement of [125I]CCK-8s from human recombinant CCK-A receptor expressed in CHO cells at 10^-5 M; assay type: cell-based; method in brief: as §2
Sequence of Cholecystokinin receptor type A (Homo sapiens) (P32238 whole entry): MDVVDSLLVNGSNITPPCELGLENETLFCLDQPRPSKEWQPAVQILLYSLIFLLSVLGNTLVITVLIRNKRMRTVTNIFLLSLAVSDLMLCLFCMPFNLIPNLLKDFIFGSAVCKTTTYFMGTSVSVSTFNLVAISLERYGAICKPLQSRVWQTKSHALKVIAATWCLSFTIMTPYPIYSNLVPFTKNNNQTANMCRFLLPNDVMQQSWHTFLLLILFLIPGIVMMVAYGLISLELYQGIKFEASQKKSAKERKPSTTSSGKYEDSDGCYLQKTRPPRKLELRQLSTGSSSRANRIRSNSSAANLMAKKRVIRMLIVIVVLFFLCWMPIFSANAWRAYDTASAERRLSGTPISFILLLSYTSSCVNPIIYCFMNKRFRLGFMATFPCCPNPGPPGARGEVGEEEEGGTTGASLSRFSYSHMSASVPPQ

[15] = molecular target: Muscarinic acetylcholine receptor M3 (Homo sapiens) (UniProt P20309); test: Displacement of [3H]4-DAMP from human recombinant muscarinic M3 receptor expressed in CHO cells at 10^-5 M; assay type: cell-based; method in brief: as §2
[16] = molecular target: Adrenergic receptor alpha-1 (Rattus norvegicus) (UniProt P15823+P23944+P43140); test: Displacement of [3H]prazosin from rat cerebral cortex Alpha-1 adrenergic receptor at 10^-5 M; assay type: tissue-based; method in brief: as §1
Mus musculus [17] = test: Anticonvulsant activity in mouse assessed as protection against subcutaneous pentylenetetrazol-induced seizures at 30 mg/kg, ip measured after 0.5 hrs; assay type: functional, organism-based; method in brief: as §3
[18] = molecular target: Substance-P receptor (Homo sapiens) (UniProt P25103); test: Displacement of [125I]BH-SP from NK1 receptor in human U373MG cells at 10^-5 M; assay type: cell-based; conditions: U-373MG ATCC; method in brief: as §2
Sequence of Substance-P receptor (Homo sapiens) (P25103 whole entry): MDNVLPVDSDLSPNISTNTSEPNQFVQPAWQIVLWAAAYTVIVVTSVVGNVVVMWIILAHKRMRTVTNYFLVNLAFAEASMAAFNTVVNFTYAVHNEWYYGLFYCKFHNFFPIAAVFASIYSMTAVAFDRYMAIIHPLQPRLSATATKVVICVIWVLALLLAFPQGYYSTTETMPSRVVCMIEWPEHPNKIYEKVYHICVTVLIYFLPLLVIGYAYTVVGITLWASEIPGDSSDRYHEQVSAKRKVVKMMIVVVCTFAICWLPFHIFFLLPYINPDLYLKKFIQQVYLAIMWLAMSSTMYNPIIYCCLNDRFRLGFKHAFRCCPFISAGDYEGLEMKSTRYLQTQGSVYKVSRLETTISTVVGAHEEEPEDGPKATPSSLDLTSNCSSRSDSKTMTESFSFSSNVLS

[19] = molecular target: 5-hydroxytryptamine receptor 2A (Homo sapiens) (UniProt P28223); test: Displacement of [3H]ketanserin from human recombinant 5-HT2A receptor expressed in HEK293 cells at 10^-5 M; assay type: cell-based; method in brief: as §1
Sequence of 5-hydroxytryptamine receptor 2A (Homo sapiens) (P28223 whole entry): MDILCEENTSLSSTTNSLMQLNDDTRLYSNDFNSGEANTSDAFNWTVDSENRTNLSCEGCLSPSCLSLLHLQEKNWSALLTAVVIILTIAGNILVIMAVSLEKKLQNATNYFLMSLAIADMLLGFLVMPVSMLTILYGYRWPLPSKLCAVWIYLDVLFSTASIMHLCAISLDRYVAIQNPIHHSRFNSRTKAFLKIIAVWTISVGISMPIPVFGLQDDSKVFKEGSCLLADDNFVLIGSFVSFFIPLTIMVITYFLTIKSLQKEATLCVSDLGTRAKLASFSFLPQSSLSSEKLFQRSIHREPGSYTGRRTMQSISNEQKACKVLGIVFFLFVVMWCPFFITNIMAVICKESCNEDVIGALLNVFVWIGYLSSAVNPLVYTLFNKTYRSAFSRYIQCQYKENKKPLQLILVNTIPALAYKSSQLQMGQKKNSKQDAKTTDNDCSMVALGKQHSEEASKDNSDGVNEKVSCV

Jurkat = test: Displacement of [3H]DTG from sigma receptor in human jurkat cells at 10^-5 M; assay type: cell-based; method in brief: as §2
[20] = molecular target: Substance-K receptor (Homo sapiens) (UniProt P21452); test: Displacement of [125I]NKA from human recombinant NK2 receptor expressed in CHO cells at 10^-5 M; assay type: cell-based; method in brief: as §2
Sequence of Substance-K receptor (Homo sapiens) (P21452 whole entry): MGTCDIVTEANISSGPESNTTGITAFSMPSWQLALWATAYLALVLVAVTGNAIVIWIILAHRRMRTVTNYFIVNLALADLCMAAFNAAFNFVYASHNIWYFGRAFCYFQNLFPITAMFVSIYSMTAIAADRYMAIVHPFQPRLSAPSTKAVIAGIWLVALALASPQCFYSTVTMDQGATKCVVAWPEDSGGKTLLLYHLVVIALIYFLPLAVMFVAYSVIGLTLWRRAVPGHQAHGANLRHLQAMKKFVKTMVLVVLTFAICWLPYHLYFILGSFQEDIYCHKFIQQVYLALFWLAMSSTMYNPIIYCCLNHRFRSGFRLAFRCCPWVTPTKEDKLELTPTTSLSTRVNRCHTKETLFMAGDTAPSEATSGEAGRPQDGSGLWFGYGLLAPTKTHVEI

[21] = molecular target: Mu-type opioid receptor (Homo sapiens) (UniProt P35372); test: Displacement of [3H]DAMGO from human recombinant Mu-type opioid receptor expressed in CHO cells at 10^-5 M; assay type: cell-based; method in brief: as §2
Sequence of Mu-type opioid receptor (Homo sapiens) (P35372 whole entry): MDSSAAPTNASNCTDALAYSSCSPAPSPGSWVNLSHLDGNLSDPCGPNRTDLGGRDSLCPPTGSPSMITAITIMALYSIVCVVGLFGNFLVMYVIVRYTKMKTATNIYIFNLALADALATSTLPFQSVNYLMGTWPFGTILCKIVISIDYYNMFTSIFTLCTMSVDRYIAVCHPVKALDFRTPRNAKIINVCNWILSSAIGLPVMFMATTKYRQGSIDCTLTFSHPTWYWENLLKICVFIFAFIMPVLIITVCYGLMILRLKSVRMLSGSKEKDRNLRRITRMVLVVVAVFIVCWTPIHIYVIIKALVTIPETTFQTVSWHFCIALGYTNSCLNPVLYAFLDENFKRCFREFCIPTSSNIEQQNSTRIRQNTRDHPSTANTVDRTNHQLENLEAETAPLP

Rattus norvegicus [22] = organism: Rattus norvegicus; test: Displacement of [125I][Tyr4]bombesin from rat cerebral cortex Bombesin receptor at 10^-5 M; assay type: tissue-based; method in brief: as §2
[23] = molecular target: Histamine H2 receptor (Homo sapiens) (UniProt P25021); test: Displacement of [125I]APT from human recombinant histamine H2 receptor expressed in CHO cells at 10^-5 M; assay type: cell-based; method in brief: as §2
[24] = molecular target: 5-hydroxytryptamine receptor 3A (Homo sapiens) (UniProt P46098); test: Displacement of [3H]BRL43694 from human recombinant 5-HT3 receptor expressed in CHO cells at 10^-5 M; assay type: cell-based; method in brief: as §2
Sequence of 5-hydroxytryptamine receptor 3A (Homo sapiens) (P46098 whole entry): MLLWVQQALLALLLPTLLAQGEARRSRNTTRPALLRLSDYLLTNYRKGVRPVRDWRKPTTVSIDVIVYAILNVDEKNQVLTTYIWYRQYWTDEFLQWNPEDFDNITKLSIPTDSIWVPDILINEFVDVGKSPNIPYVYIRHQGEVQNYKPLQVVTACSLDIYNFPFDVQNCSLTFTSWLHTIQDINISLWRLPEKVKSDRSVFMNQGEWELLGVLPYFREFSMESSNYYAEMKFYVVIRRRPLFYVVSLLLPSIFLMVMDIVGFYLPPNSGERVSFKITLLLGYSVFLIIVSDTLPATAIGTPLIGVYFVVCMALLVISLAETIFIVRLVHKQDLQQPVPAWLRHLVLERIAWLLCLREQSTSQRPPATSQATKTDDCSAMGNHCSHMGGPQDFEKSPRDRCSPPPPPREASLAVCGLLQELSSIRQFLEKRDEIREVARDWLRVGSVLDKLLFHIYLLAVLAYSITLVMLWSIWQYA

Rattus norvegicus [25] = test: Anticonvulsant activity in pilocarpine-induced status epilepticus Sprague-Dawley rat model at 30 mg/kg, ip after 4 hrs during post stage 3 seizure; assay type: functional, organism-based; method in brief: as §4
Rattus norvegicus [26] = organism: Rattus norvegicus; test: Displacement of [3H]TCP from rat cerebral cortex PCP receptor at 10^-5 M; assay type: tissue-based; method in brief: as §1
[27] = molecular target: 5-hydroxytryptamine receptor 2C (Homo sapiens) (UniProt P28335); test: Displacement of [3H][…] from human recombinant 5-HT2C receptor expressed in HEK293 cells at 10^-5 M; assay type: cell-based; method in brief: as §1
Sequence of 5-hydroxytryptamine receptor 2C (Homo sapiens) (P28335 whole entry): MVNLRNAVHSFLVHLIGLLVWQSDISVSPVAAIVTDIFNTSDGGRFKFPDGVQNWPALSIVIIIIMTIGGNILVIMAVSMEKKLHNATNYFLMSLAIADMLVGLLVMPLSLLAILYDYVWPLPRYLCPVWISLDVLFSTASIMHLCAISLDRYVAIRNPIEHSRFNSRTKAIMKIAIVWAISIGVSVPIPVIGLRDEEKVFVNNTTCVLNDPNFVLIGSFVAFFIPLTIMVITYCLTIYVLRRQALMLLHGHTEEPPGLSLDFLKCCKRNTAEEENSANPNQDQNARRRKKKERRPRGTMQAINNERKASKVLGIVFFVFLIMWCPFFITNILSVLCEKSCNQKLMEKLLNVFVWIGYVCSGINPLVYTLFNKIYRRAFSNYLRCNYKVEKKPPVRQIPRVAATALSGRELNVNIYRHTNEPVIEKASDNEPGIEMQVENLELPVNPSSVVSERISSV

[28] = molecular target: 5-hydroxytryptamine receptor 1A (Homo sapiens) (UniProt P08908); test: Displacement of [3H]8-OHDPAT from human recombinant 5-HT1A receptor expressed in HEK293 cells at 10^-5 M; assay type: cell-based; method in brief: as §2
Sequence of 5-hydroxytryptamine receptor 1A (Homo sapiens) (P08908 whole entry): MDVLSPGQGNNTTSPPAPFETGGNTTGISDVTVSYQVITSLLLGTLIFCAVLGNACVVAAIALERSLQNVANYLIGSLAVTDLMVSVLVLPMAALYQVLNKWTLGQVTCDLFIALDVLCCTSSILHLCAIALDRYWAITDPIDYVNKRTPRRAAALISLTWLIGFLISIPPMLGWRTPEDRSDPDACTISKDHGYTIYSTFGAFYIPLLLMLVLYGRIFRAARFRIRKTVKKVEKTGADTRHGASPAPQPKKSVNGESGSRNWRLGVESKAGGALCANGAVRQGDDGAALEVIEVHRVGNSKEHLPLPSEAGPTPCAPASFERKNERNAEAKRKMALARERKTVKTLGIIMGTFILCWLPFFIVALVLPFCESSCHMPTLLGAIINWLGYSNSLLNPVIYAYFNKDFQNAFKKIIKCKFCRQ

Rattus norvegicus [29] = test: Anticonvulsant activity in pilocarpine-induced status epilepticus Sprague-Dawley rat model at 30 mg/kg, ip after 0.5 hrs during post stage 3 seizure; assay type: functional, organism-based; method in brief: as §4
[30] = molecular target: Adrenergic receptor alpha-2 (Rattus norvegicus) (UniProt P22086+P19328+P22909); test: Displacement of [3H]RX 821002 from rat cerebral cortex Alpha-2 adrenergic receptor at 10^-5 M; assay type: tissue-based; method in brief: as §2
[31] = molecular target: D(4) dopamine receptor (Homo sapiens) (UniProt P21917); test: Displacement of [3H]methylspiperone from human recombinant Dopamine D4.4 receptor expressed in CHO cells at 10^-5 M; assay type: cell-based; method in brief: as §1
[32] = molecular target: Neuromedin-K receptor (Homo sapiens) (UniProt P29371); test: Displacement of [3H]SR142801 from human recombinant NK3 receptor expressed in CHO cells at 10^-5 M; assay type: cell-based; method in brief: as §1
Sequence of Neuromedin-K receptor (Homo sapiens) (P29371 whole entry): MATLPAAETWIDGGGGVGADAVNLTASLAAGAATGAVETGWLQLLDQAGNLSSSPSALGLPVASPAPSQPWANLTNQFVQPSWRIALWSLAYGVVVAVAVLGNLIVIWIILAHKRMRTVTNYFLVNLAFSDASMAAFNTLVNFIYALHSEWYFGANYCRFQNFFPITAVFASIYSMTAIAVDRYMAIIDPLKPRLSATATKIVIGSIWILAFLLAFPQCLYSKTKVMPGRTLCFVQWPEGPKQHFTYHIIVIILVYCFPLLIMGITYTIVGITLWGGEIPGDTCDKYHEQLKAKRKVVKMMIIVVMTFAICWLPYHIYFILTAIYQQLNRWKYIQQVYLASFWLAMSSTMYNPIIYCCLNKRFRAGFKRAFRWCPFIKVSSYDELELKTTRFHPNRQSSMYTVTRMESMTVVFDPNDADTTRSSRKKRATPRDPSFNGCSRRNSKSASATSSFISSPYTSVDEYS

| SMILES | inhibition [1] [%] | inhibition (Rattus norvegicus [2]) [%] | inhibition [3] [%] | inhibition [4] [%] | Activity (Mus musculus [5]) | inhibition [6] [%] | inhibition [7] [%] | inhibition [8] [%] | Activity (Rattus norvegicus [9]) | Activity (Mus musculus [10]) | inhibition [11] [%] | inhibition (Rattus norvegicus [12]) [%] | inhibition (Rattus norvegicus [13]) [%] | inhibition [14] [%] | inhibition [15] [%] | inhibition [16] [%] | Activity (Mus musculus [17]) | inhibition [18] [%] | inhibition [19] [%] | inhibition (Jurkat) [%] | also measured |
| --- | --- | --- | --- | --- | --- | --- | --- | --- | --- | --- | --- | --- | --- | --- | --- | --- | --- | --- | --- | --- | --- |
| Cc1cccc(C)c1OCCOCCN[C@@H](C)CO | 91.4 | 65.9 | 78.8 | -0.4 | inactive | 5.7 | 0.2 | 9 | inactive | Active | 37.2 | 79 | 17.7 | 2.2 | 4.4 | 28.3 | inactive | 51.7 | 32.1 | 95.6 | inhibition [20]: 41.2%; inhibition [21]: 40.2%; inhibition (Rattus norvegicus [22]): -5.4%; inhibition [23]: 17.1%; inhibition [24]: 12.3%; Activity (Rattus norvegicus [25]): inactive; inhibition (Rattus norvegicus [26]): 5.8%; inhibition [27]: 47.4%; inhibition [28]: 63.9%; Activity (Rattus norvegicus [29]): inactive; inhibition [30]: 35.5%; inhibition [31]: 35.8%; inhibition [32]: 15% |
| Cc1cccc(C)c1OCCOCCN[C@H](C)CO | 96.5 | 43.6 | 89.4 | -0.7 | inactive | 2 | 1.5 | 5.3 | inactive | Active | 20.8 | 54.9 | 0.8 | -3.6 | 8.5 | 32.3 | inactive | 17.3 | 22.6 | 92.9 | inhibition [20]: 2.2%; inhibition [21]: 23.6%; inhibition (Rattus norvegicus [22]): -1.4%; inhibition [23]: 0.6%; inhibition [24]: 29.4%; Activity (Rattus norvegicus [25]): inactive; inhibition (Rattus norvegicus [26]): 9.6%; inhibition [27]: 34.7%; inhibition [28]: 70.6%; Activity (Rattus norvegicus [29]): inactive; inhibition [30]: 42.8%; inhibition [31]: 40.9%; inhibition [32]: 8% |
